Measured values published in ChEMBL document CHEMBL1126108, “Quisqualic acid analogues: synthesis of beta-heterocyclic 2-aminopropanoic acid derivatives and their activity at a novel quisqualate-sensitized site” (J Med Chem, 1992).

Columns and labels:
Format in all cases: functional
Rattus norvegicus [1] = species: Rattus norvegicus; experiment: Inhibitory concentration against evoked synaptic field potential of CA1 neurons in absence of quisqualic acid from rat hippocampus
Method in brief: (§1)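 Transverse 500-µm hippocampal slices from 30–100-day-old male Sprague-Dawley rats, submerged in oxygenated medium at 34 °C. Field potentials evoked by stimulating the Schaffer collaterals. Compound started at a subthreshold level and doubled every 4 min until the response fell >70% or exceeded 10 mM. IC50 was interpolated from fractional peak amplitude versus log concentration. Sequence included a 16 µM L-quisqualate exposure between tests.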

Rattus norvegicus [2] = species: Rattus norvegicus; experiment: Sensitization effect was determined
Rattus norvegicus [3] = species: Rattus norvegicus; experiment: Inhibitory concentration against evoked synaptic field potential of CA1 neurons in presence of 16 uM quisqualic acid from rat hippocampus; method in brief: as §1

SMILES	IC50 (Rattus norvegicus [1]; Rattus norvegicus)	Sensitisation (Rattus norvegicus [2])	IC50 (Rattus norvegicus [3]; Rattus norvegicus)	IC50 (Rattus norvegicus [1])	IC50 (Rattus norvegicus [3])
N[C@@H](Cn1oc(=O)[nH]c1=O)C(=O)O [QUISQUALATE]	3.9 µM	1.3	2.9 µM		
N[C@@H](CC1=CC(=O)NC1=O)C(=O)O	21 µM	2.2	9.5 µM		
N[C@@H](CC1=CC(=O)N(CC(=O)O)C1=O)C(=O)O		7.7			
N[C@H](Cn1oc(=O)[nH]c1=O)C(=O)O	78 µM	7.5	10 µM		
CN1C(=O)C=C(C[C@H](N)C(=O)O)C1=O	95 µM	14	6.8 µM		
NC(CN1CC(=O)NC1=O)C(=O)O (configuration not stated)	1.4 µM	1.7	0.8 µM		
N[C@@H](CC1CC(=O)NC1=O)C(=O)O (stereo in doubt; 5a)				> 10000 µM	> 10000 µM
N[C@@H](CCP(=O)(O)O)C(=O)O	1800 µM	33	55 µM		
N[C@@H](CC1CC(=O)NC1=O)C(=O)O (stereo in doubt; 5b)		1.3		9200 µM	6800 µM
N[C@H](CCP(=O)(O)O)C(=O)O	2600 µM	17	152 µM		
